Screens: PubChem, several laboratories
Compounds with a hit are over-represented: about 1.8% of the library has one in this group of screens.
SKN-1 inh: C. elegans SKN-1 inhibition; C. elegans VP596 Pgst-4::GFP/RFP ratio, acrylamide-induced, 24 h; inhibition, % at 21.8 µM; 360,000 tested, 0.49% active;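 active = interference check ratio from 0.5 to 1.5 plus GFP to RFP signal ratio inhibition reaching or exceeding a fixed threshold, cut at about 30% in these data, passing the limit was not always enough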
Ecoli rRNA inh: selective bacterial rRNA inhibition in E. coli. E. coli WT GFP vs humanized-ribosome RFP mutants, fluorescence, 24 h; active compounds read low; DMSO median 0, no signal -100. GFP signal change (wild-type ribosome), % (test concentration not listed). 350,000 tested, 1.6% active;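 active = significant combined selectivity score with lowered wild-type GFP, culture density cut under 30%, mutant RFP and density less affected; inactive = any of these conditions unmet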
iPSC survival up: increases survival of single human iPS cells; hiPSC single-cell survival, ATPlite luminescence; 100% = ROCK inhibitor wells, 0% = DMSO; 360,000 tested, 0.044% active; survival enhancement, % at 20 µM; in the data active = survival enhancement above about 18%;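 also: cells exposed to compounds for 16 hours before the ATP read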
DAGLB inh: blocks human DAGLB lipase activity. Q8NCG7. HEK293T DAGLB membrane lysate, EnzChek fluorogenic substrate. inhibition, % at 5.17 µM. 340,000 tested, 0.059% active; in the data active = inhibition above about 34%
Target sequence (Q8NCG7 whole entry, looked up): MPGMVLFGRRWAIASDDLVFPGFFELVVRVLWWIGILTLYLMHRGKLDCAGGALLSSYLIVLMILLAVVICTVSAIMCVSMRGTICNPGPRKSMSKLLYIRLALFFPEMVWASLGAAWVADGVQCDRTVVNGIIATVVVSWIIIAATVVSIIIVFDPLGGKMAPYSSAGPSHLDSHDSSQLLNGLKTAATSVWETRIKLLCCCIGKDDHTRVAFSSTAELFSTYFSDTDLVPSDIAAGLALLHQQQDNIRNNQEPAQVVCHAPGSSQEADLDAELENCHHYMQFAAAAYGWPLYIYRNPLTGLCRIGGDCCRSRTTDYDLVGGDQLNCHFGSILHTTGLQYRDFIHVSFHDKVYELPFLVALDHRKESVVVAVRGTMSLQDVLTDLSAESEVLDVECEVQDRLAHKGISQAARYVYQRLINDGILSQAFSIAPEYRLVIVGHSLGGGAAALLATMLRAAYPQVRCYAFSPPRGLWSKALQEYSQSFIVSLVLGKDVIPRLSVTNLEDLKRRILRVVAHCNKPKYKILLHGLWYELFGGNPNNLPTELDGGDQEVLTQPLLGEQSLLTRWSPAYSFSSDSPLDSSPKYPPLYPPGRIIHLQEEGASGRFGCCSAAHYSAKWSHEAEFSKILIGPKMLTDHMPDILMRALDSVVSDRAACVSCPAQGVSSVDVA
Cneo AK release: causes C. neoformans cell lysis | adenylate kinase release luminescence, 4 h; normalised: neutral wells 0, clomiphene wells 100 | lysis activity, % at 15 µM | 360,000 tested, 0.2% active;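 active = mean lysis activity across replicates of at least 80%, whatever share of replicates individually reach that level; inactive = mean lysis activity below 80%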
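Test system: log-phase Cryptococcus neoformans yeast cells; Quantity: yeast cell density of 5 × 10^6 cells/mL; Buffer or medium: YPD; Doses: single compound concentration per well; Timing: 4 h at 37 °C static, read 1 h later; Measured by: AK luminescence; Read-out basis: lysis from increased AK signal; Control set: Clomiphene as positive control.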
MT1-MMP act inh: MT1-MMP (human) activation inhibition. GFP/RFP ratio change, % at 20 µM. P50281. HT1080 RFP-PRO-GFP cells, GFP/RFP ratio fluorescence, overnight; percent of plate control window, DMSO zero. 360,000 tested, 0.061% active;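 active = GFP/RFP ratio change of at least 30% with cell ATP level not reduced by more than half and red fluorescence within 50% of control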
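Assay system: RFP-PRO-GFP reporter HT1080 cells; read-out basis: GFP/RFP fluorescence ratio; benchmarks: DMSO wells and RFP-L50D-GFP cells; doses: 20 µM single dose, 1% DMSO; schedule: overnight cell settling, then overnight compound exposure, 37 °C, 5% CO2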
HepG2 tox: cytotoxic compounds in HepG2 cells. HepG2 viability, ATP luminescence, 72 h. activity change, negative = cytotoxicity, unspecified at 26 µM. shares compounds with Ecoli rRNA inh. 30 tested, under 10 active;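 active = compounds whose fitted half-maximal signal-loss concentration is at most twice their highest valid dose; inconclusive = flat curve with 30 to 70% signal loss, or poor fit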
AID977621: growth inhibition of wild-type GFP E. coli, dose response, H69 mutant RFP, cherry-pick; shares compounds with Ecoli rRNA inh; E. coli wild-type GFP strain growth, fluorescence, 24 h; 1,900 tested, under 10 active; activity change, negative = inhibition at 50 µM; AID 977621;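 active = Wild-type ribosome reporter drop at least double the humanized mutant ribosome reporter drop, growth loss under a set limit; inconclusive = no clear call, values can overlap the other calls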;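 also: wild-type GFP and H69 mutant RFP strains grown together 50/50 in each well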
AID977628: growth of wild-type and h24-humanized E. coli strains – h24 mutant RFP vs wild-type GFP, cherry-pick, dose response; E. coli WT GFP strain growth, fluorescence, 24 h; shares compounds with Ecoli rRNA inh; AID 977628; 1,900 tested, under 10 active; activity change, negative = inhibition at 50 µM;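 active = compound lowering the normal-ribosome reporter at least twice as much as the humanized-ribosome reporter, growth loss under a set limit; inconclusive = no clear call, values can overlap the other calls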;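 also: wild-type GFP and h24 humanized RFP strains co-cultured 1 to 1 per well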
Large screens that a line does not name were inactive (follow-up assays come after a bar, where shown); ! = not confirmed by another sample.

CC(C)NC(=O)N1CC2(C1)[C@H](c1ccccc1)[C@@H](CO)N2C(=O)c1ccccn1	none (no result: SKN-1 inh, iPSC survival up, DAGLB inh, Cneo AK release, MT1-MMP act inh)
CN(C)C(=S)NC(=O)C12CC3CC(C)(CC(C)(C3)C1)C2	none (no result: Cneo AK release)
O=C(N/N=C/c1cc2c(cc1Cl)OCO2)c1ccncc1	none (no result: Ecoli rRNA inh, Cneo AK release)
C[C@@H]1CN([C@@H](C)CO)C(=O)c2cc(C#CC3CC3)cnc2O[C@H]1CN(C)C(=O)c1ccncc1	none (no result: SKN-1 inh, iPSC survival up, DAGLB inh, Cneo AK release, MT1-MMP act inh)
C[C@@]12C(=O)N(c3ccc(C(F)(F)F)cc3)C(=O)N1[C@@H]1c3ccccc3OC[C@@H]1[C@H]2c1ccccc1	none (no result: Ecoli rRNA inh)
CCS(=O)(=O)N1[C@@H](CO)[C@@H](c2ccccc2)C12CN(C(=O)C1CC1)C2	none (no result: SKN-1 inh, iPSC survival up, DAGLB inh, Cneo AK release, MT1-MMP act inh)
CCN(CC)CCn1c2ccccc2c2nc3ccc([N+](=O)[O-])cc3cc21	Ecoli rRNA inh -24.9 (no result: DAGLB inh) | HepG2 tox inactive
C[C@@H]1CN([C@H](C)CO)C(=O)c2cc(-c3ccccc3F)cnc2O[C@@H]1CN(C)C(=O)c1ccccn1	none (no result: SKN-1 inh, iPSC survival up, DAGLB inh, MT1-MMP act inh)
Nn1cnc2c(c1=O)C1(CCCCC1)Cc1ccccc1-2	none (no result: Ecoli rRNA inh, Cneo AK release)
COc1cccc(NC(=O)C(c2ccccc2)N2CCN(c3ccccn3)CC2)c1 (stereo not drawn)	Ecoli rRNA inh -19.1 (no result: Cneo AK release) | AID977621 inactive | AID977628 inactive
C[C@@H]1CN([C@H](C)CO)C(=O)c2c(c3ccccc3n2C)-c2ccccc2CO[C@@H]1CN(C)C(=O)CCN(C)C	Ecoli rRNA inh -19! (no result: SKN-1 inh, iPSC survival up, DAGLB inh, Cneo AK release, MT1-MMP act inh) | AID977628 inactive
C[C@@H]1CCCCO[C@@H](CN(C)Cc2ccccc2)[C@@H](C)CN([C@H](C)CO)C(=O)c2cc(NC(=O)Nc3ccc(C(F)(F)F)cc3)ccc2O1	none (no result: SKN-1 inh, iPSC survival up, DAGLB inh, MT1-MMP act inh)
Cc1ccsc1C(=O)C1CCCN(Cc2cc(F)ccc2-n2cccn2)C1 (stereo not drawn)	Ecoli rRNA inh -33 (no result: Cneo AK release) | AID977621 inactive | AID977628 inactive
COc1ccc(C2CC(c3ccc(Br)cc3)=NN2C(=O)CN2CCCC2)cc1 (stereo not drawn)	Ecoli rRNA inh -19 (no result: Cneo AK release) | AID977621 inactive | AID977628 inconclusive
COc1ccc(OC2C(=O)N(Cc3ccc4c(c3)OCO4)C2c2cccs2)cc1 (stereo not drawn)	Ecoli rRNA inh -22.3 | AID977621 inactive
CCNC(=O)C[C@H]1CC[C@H](NC(=O)C2CC2)[C@H](CO)O1	none (no result: SKN-1 inh, iPSC survival up, DAGLB inh, MT1-MMP act inh)
COc1ccc(C(=O)Nc2ccc3c(c2)OC[C@H](C)NC[C@H](C)[C@H](OC)CN(C)C3=O)cc1	none (no result: SKN-1 inh, iPSC survival up, DAGLB inh, MT1-MMP act inh)
Cc1noc(C)c1NC(=O)Nc1ccc2c(c1)C(=O)N([C@H](C)CO)C[C@H](C)[C@@H](CN(C)C(=O)Nc1ccc3c(c1)OCO3)OCCCC[C@@H](C)O2	Ecoli rRNA inh -37 (no result: SKN-1 inh, iPSC survival up, DAGLB inh, MT1-MMP act inh) | AID977621 inactive | AID977628 inconclusive
CSc1nnc(-c2ccccc2Cl)o1	none (no result: Ecoli rRNA inh)
Cc1c(C(=O)NCc2ccc3c(c2)cc(C)n3C)cccc1[N+](=O)[O-]	none
O=C1C(Oc2ccccc2)C(c2cccs2)N1Cc1ccc2c(c1)OCO2 (stereo not drawn)	none (no result: Ecoli rRNA inh)
Cc1cc(C(=O)Nc2cccc3c2O[C@H](CN(C)Cc2ccc4c(c2)OCO4)[C@H](C)CN([C@@H](C)CO)C3=O)n(C)n1	none (no result: SKN-1 inh, iPSC survival up, DAGLB inh, MT1-MMP act inh)
O=C(C[C@@H]1CC[C@@H]2[C@H](COC[C@H](O)CN2Cc2ccccc2F)O1)N[C@H]1CCN(Cc2ccccc2)C1	none (no result: SKN-1 inh, iPSC survival up, DAGLB inh, MT1-MMP act inh)
CC(C)(C)[S@](=O)N1Cc2cc(C(=O)N3CCCCC3)nc(-c3cccc(-c4cccc(C#N)c4)c3)c2[C@@H]1CCO	none (no result: SKN-1 inh, iPSC survival up, DAGLB inh, MT1-MMP act inh)
COc1cccc(NC(=O)C(C)SCc2ccccc2)c1 (stereo not drawn)	Ecoli rRNA inh -25.0 (no result: Cneo AK release) | AID977621 inactive | AID977628 inactive
CCOc1ccccc1/C=C/c1cc(C(=O)O)c2ccccc2n1	Ecoli rRNA inh -23 (no result: Cneo AK release) | AID977621 inactive
CSc1nnnn1-c1ccc(Cl)cc1	Ecoli rRNA inh -31.5 (no result: Cneo AK release) | AID977621 inactive | AID977628 inactive
O=C(NCc1ccccc1)c1ccc([N+](=O)[O-])cc1	none (no result: DAGLB inh, Cneo AK release)
CN(C)S(=O)(=O)N1CCN(c2ccccc2Cl)CC1	Ecoli rRNA inh -21.4 | AID977621 inactive | AID977628 inactive
C[C@H](CO)N1C[C@H](C)[C@@H](CN(C)C(=O)Nc2ccc3c(c2)OCO3)Oc2ccc(NS(=O)(=O)c3ccccc3)cc2CC1=O	none (no result: SKN-1 inh, iPSC survival up, DAGLB inh, Cneo AK release, MT1-MMP act inh)
Cc1ccc(C(=O)Nc2cccc3[nH]c(C(F)(F)F)nc23)cc1	Ecoli rRNA inh -23.5 | AID977621 inactive
CCOc1ccc(NC(=O)CCc2nnc3ccc(N4CCC(C)CC4)nn23)cc1	Ecoli rRNA inh -20.4 | AID977621 inactive
Cc1cccc(OCCNc2ncccc2[N+](=O)[O-])c1	Ecoli rRNA inh -17 | AID977621 inconclusive
CC(C)NC(=O)Nc1cccc2c1O[C@H](CN(C)S(=O)(=O)c1ccccc1)[C@H](C)CN([C@H](C)CO)C2=O	none (no result: SKN-1 inh, iPSC survival up, DAGLB inh, MT1-MMP act inh)
Cc1ccccc1-n1c([C@@H]2C[C@H]2c2ccccc2)n[nH]c1=S	Ecoli rRNA inh -28.0 | AID977621 inactive | AID977628 inactive
CCOC(=O)Cc1csc(SCC(=O)Nc2cc(C)ccc2OC)n1	Ecoli rRNA inh -24.1 (no result: Cneo AK release) | AID977628 inconclusive
CC1Cc2ccccc2N1C(=O)CN1C(=O)NC(C)(CCc2ccccc2)C1=O (stereo not drawn)	Ecoli rRNA inh -18 | AID977621 inactive | AID977628 inactive
Cc1cccc(N2CCN(Cc3nc(-c4ccc(F)cc4F)oc3C)CC2)n1	Ecoli rRNA inh -34 | AID977621 inactive | AID977628 inactive
O=C(c1ccncc1)N1CC(=O)N2[C@H](C1)[C@@H](c1ccc(/C=C/c3ccccc3)cc1)[C@@H]2CO	none (no result: SKN-1 inh, iPSC survival up, DAGLB inh, Cneo AK release, MT1-MMP act inh)
C[C@H](CO)N1C[C@H](C)[C@H](CN(C)Cc2ccc(C(=O)Nc3ccccc3N)cc2)Oc2ccc(NC(=O)Cc3ccccc3)cc2CC1=O	none (no result: SKN-1 inh, iPSC survival up, DAGLB inh, Cneo AK release, MT1-MMP act inh)
COc1ccc(CNc2cc([N+](=O)[O-])ccc2OC)cc1	Ecoli rRNA inh -20.8 | AID977621 inactive
C[C@]12C(=O)N(c3ccc(F)cc3)C(=O)N1[C@@H]1c3ccccc3OC[C@@H]1[C@H]2c1ccccc1	Ecoli rRNA inh -25 | AID977621 inactive | AID977628 inactive
COc1ccc2c3c(n(C)c2c1)[C@H](CO)NCC31CN(Cc2ccc(-c3ccccn3)cc2)C1	none (no result: SKN-1 inh, iPSC survival up, DAGLB inh, Cneo AK release, MT1-MMP act inh)
CO[C@H]1CN(C)C(=O)c2ccc(NC(=O)NC(C)C)cc2OC[C@H](C)N(Cc2cncnc2)C[C@H]1C	none (no result: SKN-1 inh, iPSC survival up, DAGLB inh, Cneo AK release, MT1-MMP act inh)
Cc1cccc(-n2cnc3cc([N+](=O)[O-])ccc32)c1	Ecoli rRNA inh -16.1 | AID977621 inactive | AID977628 inactive
C[C@H]1CN([C@@H](C)CO)C(=O)c2c(c3ccccc3n2C)-c2ccccc2CO[C@@H]1CN(C)Cc1ccccc1	Ecoli rRNA inh -42 (no result: SKN-1 inh, iPSC survival up, DAGLB inh, Cneo AK release, MT1-MMP act inh) | AID977621 inconclusive | AID977628 inconclusive
